Results reported in ChEMBL document CHEMBL2074148, “Interaction of human and rat organic anion transporter 2 with various cephalosporin antibiotics” (Eur J Pharmacol, 2003).

T1: Solute carrier family 22 member 7 (Homo sapiens, UniProt Q9Y694)
T1 sequence (Q9Y694 whole entry): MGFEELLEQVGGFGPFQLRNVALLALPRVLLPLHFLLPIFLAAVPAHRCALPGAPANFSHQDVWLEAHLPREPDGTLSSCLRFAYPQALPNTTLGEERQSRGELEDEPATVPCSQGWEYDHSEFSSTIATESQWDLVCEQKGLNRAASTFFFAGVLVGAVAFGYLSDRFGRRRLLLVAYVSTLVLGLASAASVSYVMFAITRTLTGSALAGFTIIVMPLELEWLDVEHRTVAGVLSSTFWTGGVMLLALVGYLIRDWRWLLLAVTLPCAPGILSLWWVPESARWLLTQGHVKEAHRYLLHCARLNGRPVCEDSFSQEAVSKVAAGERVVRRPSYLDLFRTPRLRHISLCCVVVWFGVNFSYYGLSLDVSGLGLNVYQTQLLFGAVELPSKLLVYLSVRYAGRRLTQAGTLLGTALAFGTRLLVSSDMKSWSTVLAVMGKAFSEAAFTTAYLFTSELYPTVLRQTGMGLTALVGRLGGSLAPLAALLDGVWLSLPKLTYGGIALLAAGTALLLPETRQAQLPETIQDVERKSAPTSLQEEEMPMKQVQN

T2: Solute carrier family 22 member 7 (Rattus norvegicus, UniProt Q5RLM2)
T2 sequence (Q5RLM2 whole entry): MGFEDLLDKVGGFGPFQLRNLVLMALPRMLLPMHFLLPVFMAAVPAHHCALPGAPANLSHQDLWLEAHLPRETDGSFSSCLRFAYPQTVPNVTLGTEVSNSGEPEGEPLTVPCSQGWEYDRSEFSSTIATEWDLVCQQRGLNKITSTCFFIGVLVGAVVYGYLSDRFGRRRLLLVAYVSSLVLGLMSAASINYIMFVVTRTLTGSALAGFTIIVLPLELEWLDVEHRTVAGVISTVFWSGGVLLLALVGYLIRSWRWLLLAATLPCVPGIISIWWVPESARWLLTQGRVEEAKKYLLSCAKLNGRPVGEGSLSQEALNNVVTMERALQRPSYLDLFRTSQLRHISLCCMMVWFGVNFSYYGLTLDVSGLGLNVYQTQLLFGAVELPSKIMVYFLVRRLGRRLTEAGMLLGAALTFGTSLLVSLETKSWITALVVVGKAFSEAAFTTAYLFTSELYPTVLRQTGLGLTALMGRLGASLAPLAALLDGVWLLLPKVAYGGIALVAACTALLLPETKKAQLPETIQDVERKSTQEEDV

T3: Organic anion transporter 3 (Homo sapiens, UniProt Q8TCC7)
T3 sequence (Q8TCC7 whole entry): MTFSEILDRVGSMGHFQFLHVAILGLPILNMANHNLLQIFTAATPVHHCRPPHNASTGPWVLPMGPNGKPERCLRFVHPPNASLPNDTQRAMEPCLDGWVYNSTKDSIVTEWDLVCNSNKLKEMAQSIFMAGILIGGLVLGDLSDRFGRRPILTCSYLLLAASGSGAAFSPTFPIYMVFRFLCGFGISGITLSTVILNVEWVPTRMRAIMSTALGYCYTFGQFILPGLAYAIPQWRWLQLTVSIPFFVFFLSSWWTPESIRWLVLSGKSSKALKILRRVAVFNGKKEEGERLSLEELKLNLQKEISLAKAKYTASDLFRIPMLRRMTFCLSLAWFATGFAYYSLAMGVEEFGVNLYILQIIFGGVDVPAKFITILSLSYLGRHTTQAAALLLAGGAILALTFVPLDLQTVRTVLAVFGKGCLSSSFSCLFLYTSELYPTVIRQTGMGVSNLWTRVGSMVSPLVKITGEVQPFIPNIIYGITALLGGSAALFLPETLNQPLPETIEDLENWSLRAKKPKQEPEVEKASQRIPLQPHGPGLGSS

T4: Solute carrier family 22 member 11 (Homo sapiens, UniProt Q9NSA0)
T4 sequence (Q9NSA0 whole entry): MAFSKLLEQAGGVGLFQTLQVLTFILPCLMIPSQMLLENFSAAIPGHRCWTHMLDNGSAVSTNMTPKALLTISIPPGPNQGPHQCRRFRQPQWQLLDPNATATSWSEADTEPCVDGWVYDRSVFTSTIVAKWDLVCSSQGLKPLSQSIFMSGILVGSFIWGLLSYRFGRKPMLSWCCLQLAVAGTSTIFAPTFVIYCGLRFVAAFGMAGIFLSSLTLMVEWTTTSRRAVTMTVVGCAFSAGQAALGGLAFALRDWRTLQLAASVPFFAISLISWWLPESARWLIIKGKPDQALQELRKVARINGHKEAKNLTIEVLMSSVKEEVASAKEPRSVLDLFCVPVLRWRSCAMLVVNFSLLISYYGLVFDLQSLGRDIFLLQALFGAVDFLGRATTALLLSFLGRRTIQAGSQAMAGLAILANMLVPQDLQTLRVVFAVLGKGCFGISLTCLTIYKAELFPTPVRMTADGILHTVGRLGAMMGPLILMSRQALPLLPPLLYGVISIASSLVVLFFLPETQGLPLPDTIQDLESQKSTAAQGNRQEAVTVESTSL

B1: Solute carrier family 22 member 7 (Rattus norvegicus) (protein)
chain: T2 sequence (Q5RLM2 whole entry)

What was measured:
Assay type in all cases: functional, cell-based
[1] = target: T1, Solute carrier family 22 member 7; test: (§1) TP_TRANSPORTER: inhibition of PGF2alpha in OAT2-S2 cells
Summary of the method: (§2)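 S2 cells stably expressing human or rat OAT2, seeded at 1 × 10^5 cells/well and grown for 2 days. Washed, then preincubated 10 min at 37 °C in D-PBS (pH 7.4). Uptake of 50 nM [3H]prostaglandin F2α measured at 37 °C with or without various concentrations of cephalosporin: 20 s for human OAT2, 2 min for rat OAT2. Stopped with ice-cold D-PBS; cells lysed in 0.1 N NaOH; scintillation counting.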

[2] = target: T2, Solute carrier family 22 member 7; test: as §1; summary of the method: as §2
[3] = target: T3, Organic anion transporter 3; test: TP_TRANSPORTER: cell viability in OAT3-S2 cells
Summary of the method: (§3)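 S2 cells stably transfected with the human OAT (pcDNA3.1), alongside mock-transfected controls, were seeded at 1 × 10^5 cells/well and cultured for 2 days. Cells were then exposed to 5 mM cephalosporin, with or without 1 mM probenecid, at 33 °C for 24 h. MTT was added for a further 4 h at 33 °C. Cells were solubilized in isopropanol/HCl and OD read at 570 nm (630 nm reference). Four determinations; mean ± S.E.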

[4] = target: T4, Solute carrier family 22 member 11; test: TP_TRANSPORTER: cell viability in OAT4-S2 cells; summary of the method: as §3
[5] = substrate: CCCCC[C@H](O)/C=C/[C@@H]1[C@@H](C/C=C\CCCC(=O)O)[C@@H](O)C[C@H]1O; test: TP_TRANSPORTER: uptake in OAT2-S2 cells

Row | Molecule | IC50 [1] | IC50 [2] | Activity [3] | Activity [4] | Km [5]
1 | Cn1nnnc1SCC1=C(C(=O)O)N2C(=O)[C@@H](NC(=O)[C@H](O)c3ccccc3)[C@H]2SC1 [CEFAMANDOLE] | 1570 µM | 3180 µM | – | – | –
2 | CCN1CCN(C(=O)N[C@@H](C(=O)N[C@@H]2C(=O)N3C(C(=O)O)=C(CSc4nnnn4C)CS[C@H]23)c2ccc(O)cc2)C(=O)C1=O [CEFOPERAZONE] | 1330 µM | 1620 µM | – | – | –
3 | CO/N=C(\C(=O)N[C@@H]1C(=O)N2C(C(=O)O)=C(COC(C)=O)CS[C@H]12)c1csc(N)n1 [CEFOTAXIME] | 4680 µM | > 5000 µM | – | – | –
4 | O=C(Cc1cccs1)N[C@@H]1C(=O)N2C(C(=O)[O-])=C(C[n+]3ccccc3)CS[C@H]12 [CEPHALORIDINE] | 4480 µM | > 5000 µM | substrate [] | substrate [] | –
5 | CC(=O)OCC1=C(C(=O)O)N2C(=O)[C@@H](NC(=O)Cc3cccs3)[C@H]2SC1 [CEPHALOTHIN] | 1410 µM | 1500 µM | – | – | –
6 | B1 | – | – | – | – | 0.414 µM
